Read-outs that look alike come from different tables or passages of the source.
Columns and labels:
[1] = target: T1, K1250A CFTR (Homo sapiens, UniProt P13569, K1250A); assay: Macroscopic pore-block/permeation assay on locked-open K1250A CFTR currents; format: biochemical; details: for fractional current of locked-open K1250A CFTR: 210 µM NPPB, 32 mM 3NB, 20 mM 3PP
Summary of the method: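 K1250A channels were locked open by removing 10 mM MgATP, in inside-out oocyte patches at 25°C, −80 and 60 mV. Test compounds were applied briefly alone or pairwise (head fragment 32 mM, tail fragment 20 mM, parent 210 µM). Tail stock 50 mM was titrated with sulfuric acid (~0.45 mol/mol), so sulfate 1–20 mM was tested separately. Fractional current = quasi-steady drug current ÷ mean pre/post current. Apparent KI came from dose–response fits.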

[2] = target: T2, WT CFTR (Homo sapiens, UniProt P13569); assay: Macroscopic; format: biochemical
T2 sequence (P13569 whole entry): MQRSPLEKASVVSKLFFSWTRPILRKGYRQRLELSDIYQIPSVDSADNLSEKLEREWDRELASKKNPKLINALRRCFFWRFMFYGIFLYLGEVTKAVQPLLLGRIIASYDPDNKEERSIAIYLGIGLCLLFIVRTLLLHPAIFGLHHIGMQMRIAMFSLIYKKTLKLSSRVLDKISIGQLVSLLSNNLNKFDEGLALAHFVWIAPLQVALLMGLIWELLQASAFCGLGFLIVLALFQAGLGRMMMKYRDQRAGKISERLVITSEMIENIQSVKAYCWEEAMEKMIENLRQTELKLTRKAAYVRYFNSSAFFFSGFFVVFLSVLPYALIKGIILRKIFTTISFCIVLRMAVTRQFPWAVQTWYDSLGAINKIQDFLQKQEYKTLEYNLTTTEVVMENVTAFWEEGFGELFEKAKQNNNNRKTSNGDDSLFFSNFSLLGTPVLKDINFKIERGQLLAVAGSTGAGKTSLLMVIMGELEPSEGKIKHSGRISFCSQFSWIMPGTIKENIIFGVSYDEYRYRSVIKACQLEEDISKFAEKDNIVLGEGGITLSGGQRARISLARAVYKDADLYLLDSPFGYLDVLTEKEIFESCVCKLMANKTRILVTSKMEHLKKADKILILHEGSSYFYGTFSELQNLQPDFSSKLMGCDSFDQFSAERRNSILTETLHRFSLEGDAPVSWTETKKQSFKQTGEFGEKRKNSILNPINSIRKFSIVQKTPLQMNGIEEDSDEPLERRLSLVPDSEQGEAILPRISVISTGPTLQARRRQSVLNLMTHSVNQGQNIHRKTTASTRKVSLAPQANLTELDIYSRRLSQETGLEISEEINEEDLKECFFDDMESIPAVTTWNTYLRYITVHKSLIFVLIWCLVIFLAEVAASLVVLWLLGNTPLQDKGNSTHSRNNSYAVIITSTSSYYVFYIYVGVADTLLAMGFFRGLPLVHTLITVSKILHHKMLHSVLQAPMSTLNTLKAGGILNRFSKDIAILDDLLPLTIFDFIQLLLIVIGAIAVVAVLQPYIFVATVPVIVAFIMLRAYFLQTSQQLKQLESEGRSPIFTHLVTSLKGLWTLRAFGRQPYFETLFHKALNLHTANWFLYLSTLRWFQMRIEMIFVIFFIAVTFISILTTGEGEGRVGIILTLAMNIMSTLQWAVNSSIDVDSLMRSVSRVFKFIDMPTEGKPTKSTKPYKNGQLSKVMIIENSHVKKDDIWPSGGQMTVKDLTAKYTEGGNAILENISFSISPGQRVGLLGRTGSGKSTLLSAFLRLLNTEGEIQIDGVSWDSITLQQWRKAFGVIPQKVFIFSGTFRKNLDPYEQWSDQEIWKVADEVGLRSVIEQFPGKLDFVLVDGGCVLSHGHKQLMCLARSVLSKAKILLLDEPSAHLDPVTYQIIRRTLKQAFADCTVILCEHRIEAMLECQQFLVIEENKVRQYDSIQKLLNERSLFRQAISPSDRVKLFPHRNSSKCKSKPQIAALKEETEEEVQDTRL
Summary of the method: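 Human WT CFTR from cRNA (0.1–10 ng) was expressed in Xenopus oocytes; excised inside-out patches at 25°C, NMDG-Cl solutions, bath pH 7.1. Channels were prephosphorylated with 300 nM PKA catalytic subunit and gated in 2 mM MgATP ± test compound. Current decay after sudden ATP removal was fitted to a single exponential (rate = 1/τ), normalized to same-patch control and rescaled by pooled control mean. Mean ± SEM, n ≥ 5.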

[3] = target: T2, WT CFTR; assay: Steady-state macroscopic WT CFTR currents; format: biochemical
[4] = target: T3, E1371S CFTR (Homo sapiens, UniProt P13569, E1371S); format: biochemical; details: 80 mM MOPS−; −120 mV
T3 sequence (P13569 whole entry E1371S): as the sequence (P13569 whole entry) above, with E1371S counted along it
Summary of the method: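 E1371S CFTR channels were locked open in inside-out oocyte patches at 25°C, phosphorylated by PKA or endogenously. After ATP removal, test compound was applied briefly with or without 80 mM MOPS− (MOPS solutions pH 7.2, ~50% ionized). Fractional current = quasi-steady current in drug ÷ mean of pre- and post-exposure currents. Apparent KI was taken from dose–response fits. Mean ± SEM, n ≥ 5.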

[5] = target: T3, E1371S CFTR; details: read-out: apparent KI for pore block; −120 mV; ref Csanády and Töröcsik, 2014; cited from earlier work
[6] = target: T1, K1250A CFTR; assay: Macroscopic nonhydrolytic closing rate of K1250A CFTR after ATP removal; format: biochemical
Summary of the method: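 Nonhydrolytic closure of K1250A CFTR was studied in inside-out oocyte patches at 25°C, with channels gating in 10 mM MgATP after PKA prephosphorylation. The rate was the inverse of a single-exponential fit to current decay after ATP removal, normalized to same-patch control. Parent-compound series was recorded at −40 mV, fragment series at −20 mV. Mean ± SEM of at least five.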

[7] = tested on: ΔF508 CFTR; details: in vitro, cited from earlier work
[8] = target: T2, WT CFTR; assay: Single-channel steady-state kinetic analysis of WT CFTR; format: biochemical; details: 20 mM 3PP, −80 mV
Summary of the method: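 Steady-state WT CFTR gating was recorded after PKA prephosphorylation, in 2 mM ATP at −80 mV and 25°C. Patches held one active channel for the 32 mM head fragment, or one to four for the 20 mM tail fragment. Traces were filtered at 100 Hz (control, tail) or 50 Hz (head) and idealized by half-amplitude threshold. Events were fitted by maximum likelihood to a closed-open-blocked scheme (dead times 4 and 6 ms), yielding τb and τib.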

[9] = target: CFTR gating site (Homo sapiens, UniProt P13569); format: biochemical
Sequence of CFTR gating site (P13569 whole entry): as the sequence (P13569 whole entry) above
Summary of the method: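 Gating-site Kd was taken as the apparent K1/2 for stimulation of WT CFTR open probability at −80 mV, from Hill fits to Po dose–response curves, with binding assumed voltage independent. ΔG°binding = kT·ln(Kd).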

[10] = target: T1, K1250A CFTR; assay: Steady-state versus locked-open K1250A CFTR currents; format: biochemical; details: 32 mM 3NB, 20 mM 3PP; 10 mM ATP; −20 mV
Summary of the method: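 K1250A CFTR was recorded at −20 mV in 10 mM ATP, 25°C. Head (32 mM) or tail (20 mM) fragment was applied for long periods to channels gating at steady state (I/Icontrol), and briefly to locked-open channels after ATP removal (i/icontrol). Po change = (I/Icontrol)/(i/icontrol).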

[11] = target: CFTR pore-binding site (Homo sapiens, UniProt P13569, K1250A); assay: Estimated dissociation constants and free enthalpies of binding in the pore; format: biochemical; details: Kd(0) estimate for binding in the pore
Sequence of CFTR pore-binding site (P13569 whole entry K1250A): as the sequence (P13569 whole entry) above, with K1250A counted along it

T1 sequence (P13569 whole entry K1250A, the tested form may be a part): as the sequence (P13569 whole entry) above, with K1250A counted along it

## O=S(=O)(O)O [sulfate]
[1]; 60 mV
  effect on locked-open channel currents: did not affect locked-open channel currents
[1]; −80 mV, anomalous dose dependence
  sulfate concentration yielding maximal pore block: ~5 mM
[2]; 10 mM sulfate
  effect on WT CFTR closing rate: did not affect WT CFTR closing rate
[3]; 10 mM sulfate
  effect on WT CFTR open probability / gating: little effect

## O=S(=O)(O)CCCN1CCOCC1 [MOPS^−, reference compound]
[2]; 80 mM MOPS−, −120 mV
  effect on WT CFTR closing rate: little affected
[4]
  reduction of macroscopic current through locked-open E1371S channels: ~90%
[5]
  Ki: 8.3 mM
[6]; 80 mM MOPS−, −40 mV
  effect on K1250A closing rate: neither affected K1250A closing rate

## CC(C)(C)c1cc(C(C)(C)C)c(NC(=O)c2c[nH]c3ccccc3c2=O)cc1O [VX-770]
[7]; ref Kopeikin et al., 2014
  stimulation of ΔF508 CFTR currents: 10–20 fold
[7]; ref Van Goor et al., 2009
  stimulation of ΔF508 CFTR currents: ~5 fold

## NCCCc1ccccc1 [3PP, 3-phenylpropylamine]
[1]; 20 mM 3PP-sulfate
  effects on unitary currents: ~10%
[1]; 60 mV
  fractional current of locked-open K1250A CFTR: ~1.11
[1]; K1/2 for enhancement of locked-open K1250A current, 60 mV, tentative Hill fit
  EC50: ~10 mM
[1]; positive voltages (60 mV), high 3PP concentrations
  enhancement of the rate of ion flow through locked-open K1250A channels: ~10%
[1]; −80 mV
  fractional current of locked-open K1250A CFTR: ~0.91
[2]; 20 mM 3PP-sulfate, −80 mV
  slowing of WT CFTR hydrolytic closing rate: ~2.5 fold
[8]
  effect on unitary current amplitude: little affected unitary current amplitude
[8]; 32 mM 3NB, 2 mM ATP
  effect on mean burst duration τb: prolonged τb
  effect on mean interburst duration τib: did not affect τib
  stimulation of single-channel Po: twofold
[6]; 20 mM 3PP, −20 mV
  acceleration of K1250A closing rate: ~20%
[9]
  Kd: 6 mM
[3]; high concentrations, −80 mV, macroscopic
  stimulation of open probability for WT CFTR: two- to threefold
[10]
  effect on Po of K1250A CFTR: no change in Po
[11]; assuming z = 0.1
  Kd: 12.6 mM
[11]; assuming z = 0.2
  Kd: 16 mM
[11]; assuming z = 0.5
  Kd: 32 mM

From article PMC4178936 (The Journal of General Physiology, 2014)
